Screens deposited in PubChem by several laboratories.
Shown are actives, neighbours in structure and some others; about 2.2% of the full set was active somewhere.
NF-kB neuron act: raises NF-kB expression in human neuronal cells | hit rate 1.6% among 190,000 | fold change at 12.5 µM | NF-kB reporter expression; stronger effect = higher value | AID 1239; in the data active = fold change above about 3.3
TRAIL sens C8: caspase-8 TRAIL sensitization | inhibition (viability loss, TRAIL sensitization), % at 10 µM | AID 624354 | NB7+C8 cells + TRAIL, ATPlite viability luminescence | hit rate 1% among 360,000;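 active = compounds causing at least 50% loss of cell viability in the single-dose screen, relative to plate controls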
FLuc act counter: firefly luciferase counter-screen for stimulation assays; activation factor at 10 µM; 200,000 tested, under 10 active; ATPlite luciferase biochemical, luminescence, 10 min; 0 = ATP-free wells, 1 = DMSO control;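 active = luciferase activation factor, scaled between plate controls, of at least 2 with compound at 10 µM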
Target sequence (P08659 whole entry, looked up): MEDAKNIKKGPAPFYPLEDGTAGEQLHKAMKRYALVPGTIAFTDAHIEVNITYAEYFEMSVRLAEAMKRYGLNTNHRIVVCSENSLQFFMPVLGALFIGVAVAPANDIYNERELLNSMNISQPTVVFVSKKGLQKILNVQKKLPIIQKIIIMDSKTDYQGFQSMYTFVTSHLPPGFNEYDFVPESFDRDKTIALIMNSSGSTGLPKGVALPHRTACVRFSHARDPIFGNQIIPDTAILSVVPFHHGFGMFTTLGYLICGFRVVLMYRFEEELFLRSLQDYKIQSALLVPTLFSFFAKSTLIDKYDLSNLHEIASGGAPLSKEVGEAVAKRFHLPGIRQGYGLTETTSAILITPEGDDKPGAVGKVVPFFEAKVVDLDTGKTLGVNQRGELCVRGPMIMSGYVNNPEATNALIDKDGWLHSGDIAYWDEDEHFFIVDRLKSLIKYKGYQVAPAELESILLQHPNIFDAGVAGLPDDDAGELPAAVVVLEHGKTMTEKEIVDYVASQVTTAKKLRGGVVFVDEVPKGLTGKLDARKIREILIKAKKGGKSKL
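Material: luciferase plus luciferin reagent, cell-free. Medium: PBS buffer for ATP. Also added: ATP substrate, dispensed from a 10.24 µM working solution in PBS. Doses: test compounds dosed from 2 mM stocks in 100% DMSO. Incubation: 10 min post-reagent at room temperature. Technique: light output (luminescence). Read-out basis: luminescence gain marking luciferase activators.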
APP 5'UTR act: activates APP 5'UTR luciferase reporter. hit rate 1% among 190,000. SH-SY5Y APP 5'UTR luciferase reporter, luminescence; zero percent = DMSO vehicle wells. activation, % at 2 µM;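 active = activation above a set limit, based on mean plus 3 SD of controls, cut at about 140% in these data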
PPC-1+TRAIL kill: compounds killing PPC-1 cancer cells with TRAIL present (potentiator screen, no TRAIL-free arm). PPC-1 cells + TRAIL, ATPLite viability luminescence. cell killing (% activity), % at 4 µM or 5 µM. hit rate 0.41% among 220,000. AID 1443;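 active = cell killing above 50% in the first pass at 4 µM, then a duplicate retest at 5 µM averaging 50% or more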;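 also: plate controls were cells with TRAIL plus DMSO for no effect and medium-only wells lacking cells for full effect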
FLuc inh counter: counter-screen for luciferase assay inhibitors: firefly luciferase inhibition; hit rate 1.5% among 200,000; AID 1006; P08659; inhibition, % at 10 µM; ATPLite firefly luciferase biochemical luminescence, 10 min;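 active = inhibition above about 50% when tested at 10 µM, limit read from the data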
PPC1 cytotox: kills PPC-1 cells. shares compounds with PPC-1+TRAIL kill. PPC-1 viability, ATPlite luminescence, overnight. cytotoxicity, % at 5 µM. hit rate 50% among 1,200;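 active = reconfirmed compounds whose average cytotoxicity reaches 50% or more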;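 also: 0% = DMSO-treated cells and 100% = wells holding medium but no cells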
The depositor's hits bear a star; / = no result given.

SMILES | NF-kB neuron act | TRAIL sens C8 | FLuc act counter | APP 5'UTR act | PPC-1+TRAIL kill | FLuc inh counter | PPC1 cytotox
CSc1cccc(NC(=O)/C=C/c2ccco2)c1 | 3.18 | 6.3 | 0.8 | 35.7 | -10.0 | 21.2 | /
Cc1ccc(N(CC(=O)N2CCCCCC2)S(C)(=O)=O)c(C)c1 | / | -7.2 | / | / | / | / | /
Nc1ccc(-c2nc3ccc(N)cc3o2)cc1 | 2.4 | 68.0* | 0.1 | 15.7 | 44.2 | 86.6* | 45.4
CCCS(=O)(=O)NC(=O)C1(C)CCCN(C(=O)c2ccc3ccccc3n2)C1 (stereo unspecified) | / | -10.0 | / | / | / | / | /
COc1ccc2c(c1)C(=O)[C@@H](O)[C@H](c1ccc(OC)c(Br)c1)O2 | 1.43 | 20.0 | 1.1 | 28.2 | 0.2 | -8.2 | /
Cc1ccc(C(=O)CCNc2ccc(Br)cc2)o1 | 1.27 | 8.6 | 1 | 30.9 | 32.5 | -0.7 | /
CCOC(=O)c1nn(-c2ccc3c(c2)CCN3C(C)=O)cc1O | 1.62 | 62.1* | 0.4 | 124.6 | 41.4 | 61.3* | 45.7
COc1ccc(/C=C/c2nc3ccccc3n2C)cc1 | 0.85 | 87.9* | 0 | -19.2 | 93.2* | 97.1* | 92.5*
Cc1cccc(OCCn2c(NC(=O)c3ccco3)nc3ccccc32)c1 | 1.04 | 13.1 | 1 | 6.2 | 7.2 | 3.8 | 12.7
N#CCc1c(C#N)c(N)nc(N2CCN(Cc3ccc4c(c3)OCO4)CC2)c1C#N | 1.01 | -11.6 | 1 | 1.4 | -8.4 | 0.4 | -0.7
Cc1nn(C)c(C)c1CNC(=O)Nc1ccc(Cl)cc1 | 2.02 | 19.5 | 0.7 | 54.9 | 14.7 | 25.2 | /
O=C(Nc1ccc([N+](=O)[O-])cc1)N1CCN(C(=O)C2CCCO2)CC1 (stereo unspecified) | / | -1.1 | / | / | / | / | /
CCCOc1ccc2cc(-c3ccccn3)c(=O)oc2c1 | 1.2 | 89.1* | 0.1 | 122.7 | 79.2* | 92.3* | 80.4*
C[C@H](CO)N1C[C@H](C)[C@@H](CN(C)S(=O)(=O)c2ccc(-n3cccn3)cc2)OCc2cn(nn2)CCCC1=O | / | -1.5 | / | / | / | / | /
O=C(C=C=Nc1ccccc1)C(=O)N=C=Cc1ccccc1 | / | 4.1 | / | / | -2.1 | / | /
COc1ccc(OCC(O)CNC(=O)c2c(-c3ccccc3)noc2C)cc1 (stereo unspecified) | / | -0.5 | / | / | 4.0 | / | /
COc1ccc(/C=N/Nc2nncc3ccccc23)cc1 | 3.07 | 91.2* | 0 | 188.4* | 94.6* | 97.2* | 94.8*
C[C@H](CO)NC(=O)c1[nH]cnc1C(=O)Nc1cccc(Cl)c1 | / | 1.1 | / | / | / | / | /
CS(=O)(=O)N1N=C(c2cccs2)CC1c1ccccc1 (stereo unspecified) | / | -6.2 | / | / | 10.8 | / | /
FC(F)(F)c1ccc(-c2nc3ccccc3s2)cc1 | / | -13.9 | / | / | / | / | /
O=C(Nc1nc2ccccc2[nH]1)c1ccccc1 | 3.22 | 84.2* | 0.1 | 214.2* | 62.0* | 88.2* | 60.1*
O=C(Nc1cccnc1)c1cc(-c2ccc3c(c2)OCO3)on1 | 5.49* | 9.6 | 0.3 | 11.1 | 17.1 | 68.2* | /
CCOC(=O)c1cnc2c(-c3ccccc3)cnn2c1N | 7.4* | 66.0* | 0.3 | 123.7 | 52.5* | 74.7* | 55.1*
Cc1c(S(=O)(=O)N2CCN(C(c3ccccc3)c3ccccc3)CC2)c(=O)n(C)c(=O)n1C | 0.88 | 7.8 | 1 | 4.9 | 11.0 | -3.7 | /
COc1ccc(-c2nc(-c3cccs3)no2)cc1 | / | 62.5* | / | / | 45.5 | / | 42.0
SMILES | NF-kB neuron act | TRAIL sens C8 | FLuc act counter | APP 5'UTR act | PPC-1+TRAIL kill | FLuc inh counter | PPC1 cytotox
CC(C)Nc1ncnc2c1cnn2-c1ccc(Cl)cc1 | 1.12 | 56.9* | 0.4 | 154.6* | 36.7 | 63.9* | /
CCC(C(=O)NC1CCCC1)n1c(-c2cc3ccccc3[nH]2)nc2ccccc21 (stereo unspecified) | / | 2.5 | / | / | / | / | /
CN(C)S(=O)(=O)c1ccc(Cl)c(NC(=O)CN2CCCC2)c1 | / | -2.2 | / | / | / | / | /
CCCCNC(=O)c1ccc2nc(CC)c(N(CC)CCN(C)C)n2c1 | / | -3.4 | / | / | / | / | /
C=CCNC(=O)/C(=C/c1cccc([N+](=O)[O-])c1)NC(=O)c1ccco1 | 1.04 | -0.1 | 1 | 23.7 | 5.6 | -2.4 | /
COc1ccc(S(=O)(=O)NCC2CCCO2)cc1NC(=O)c1ccccc1F (stereo unspecified) | / | 11.6 | / | / | / | / | /
CCCN(CCC)C(C(=O)Nc1cccc(OC)c1)c1ccccc1 (stereo unspecified) | 1.09 | 4.7 | 1.1 | 6.1 | -25.8 | -5.9 | /
N#Cc1cnn2cc(-c3ncc(C(F)(F)F)cc3Cl)cnc12 | 0.36 | 6.3 | 1 | 1.3 | 18.8 | -1.5 | /
Nc1cc(C(=O)OCC(=O)N2CCC(Cc3ccccc3)CC2)ccc1Cl | / | 2.0 | / | / | / | / | /
CCCc1ccc(NC(=O)C2CCN(c3cnccn3)CC2)cc1 | / | 2.3 | / | / | / | / | /
COC(=O)c1oc2ccc(OC)cc2c1N | 1.72 | 18.7 | 0.6 | 21.5 | 9.8 | 37.7 | /
CCC(NC(=O)CCc1c(C)c2cc3c(-c4ccccc4)coc3cc2oc1=O)C(=O)O (stereo unspecified) | / | -18.7 | / | / | / | / | /
Nc1c(C(=O)NCCN2CCOCC2)c2nc3ccccc3nc2n1CCc1ccccc1F | 0.29 | 15.7 | 1.1 | -16.9 | -7.2 | -9.7 | 16.9
O=C1NN(c2ccccc2)C(=O)C1=Cc1ccccc1O | / | -6.9 | / | / | / | / | /
CC(C)CN1CCN(C(=O)COC(=O)c2ccc(S(C)(=O)=O)c([N+](=O)[O-])c2)CC1 | / | 48.1 | / | / | / | / | /
CS(=O)(=O)c1ccc2nc(NC(=O)c3ccco3)sc2c1 | 2.29 | 56.9* | 0.2 | 63.9 | 45.8 | 77.4* | 49.6
COc1cc(SC)ccc1C(=O)Nc1ncc(C)s1 | 0.9 | 80.4* | 0.1 | 127.5 | 72.7* | 93.4* | 76.0*
O=C(Nc1nc2cc3c(cc2s1)OCCO3)c1ccncc1 | 3.23 | 38.7 | 0.2 | 153.4* | 38.1 | 75.6* | 43.7
S=C(c1ccc(-c2cc(Cl)ccc2Cl)o1)N1CCOCC1 | 1.05 | 3.5 | 1 | 19.6 | 15.3 | 2.0 | /
Cc1cc(NC(=O)CSc2ccc(-c3nc4cc(C)c(C)cc4[nH]3)cn2)no1 | 1.72 | 42.8 | 0.4 | 24.9 | 58.8* | 61.3* | 45.0
COC(=O)c1ccc2nc(-c3cccc(N)c3)cn2c1 | 2.07 | 72.4* | 0.1 | 56.3 | 65.8* | 90.3* | 66.9*
CCn1c(-c2cc(-c3ccc(OC(C)C)cc3)nc3ccccc23)n[nH]c1=S | 2.11 | 56.1* | 0.3 | 37.5 | 40.6 | 72.3* | 34.3
Cc1c(C(=O)C(=O)NCCCn2ccnc2)c2ccccc2n1C | / | -27.2 | 1.1 | -8.2 | 8.9 | -6.4 | /
COc1ccc(CNC(=O)c2ccc(NC(=O)C3=CSCCO3)cc2)cc1 | / | 4.8 | / | / | / | / | /
CCCCN1C(=O)/C(=C2\SC(N3CCCCC3)=NC2=O)c2ccccc21 | 0.76 | 38.0 | 0.5 | 40.3 | 40.1 | 54.6* | 43.7
CC(C)(C)C(=O)N1CCc2cc(-c3csc(N)n3)ccc21 | 1.27 | 86.5* | 0 | 121.4 | 82.5* | 96.0* | 83.1*
O=C(/C=C/c1ccc(O)cc1)c1ccc(NC2=C(N3CCCCC3)C(=O)c3ccccc3C2=O)cc1 | 1.29 | 28.6 | 0.7 | 21.7 | 69.7* | 34.0 | 57.9*
